WT yeast gro inh: growth inhibition of WT yeast, mitochondrial fusion screen. mitochondrial fusion phenotypic screen, WT strain. 2.1% of 190,000 active. AID 1362. inhibition, % at 10 µM; in the data active = inhibition above about 58%; tested in S. cerevisiae
RAM inhibit: inhibitors of the yeast RAM network | inhibition, % at 50 µM | S. cerevisiae dse1pr::URA3 reporter, 5-FOA growth OD615, 2 d; analog-sensitive cbk1-as2 kinase mutant strain | 1.8% of 190,000 active;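 active = inhibition above a set limit, 3 SD over mean compound inhibition, cut at about 8.4% in these data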;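 note: 0% = DMSO-only wells with no growth and 100% = 10 µM 1-NA-PP1 full growth; inhibition rescues growth on 5-FOA so higher OD means more RAM inhibition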
Yeast lifespan up: extends the lifespan of yeast | S. cerevisiae growth with nicotinamide, OD615; deaD strain in restrictive glucose medium | inhibition of the nicotinamide effect, % at 10 µM | 0.68% of 130,000 active;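 active = inhibition above a set limit, placed 3 SD over the median of all compounds, cut at about 26% in these data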;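 note: 0% = nicotinamide-treated wells and 100% = cells grown without nicotinamide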
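Buffer or medium: CSMM-D glucose medium, restrictive; test system: modified budding yeast, DeaD strain; compound: single dose 10 µM compound, 0.25% DMSO; schedule: culture preincubation 4 h, compound exposure 48 h, both 30 °C; detection: optical density (absorbance) at 615 nm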
KCC2 mod: modulators of human KCC2 chloride dependent transport | KCC2 cells, thallium flux FluoZin-2 fluorescence | 2.2% of 190,000 active | B-score of Tl+ flux slope (higher = more flux/activation; lower = inhibition) at 10 µM | Q9H2X9 | AID 1456;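 active = thallium flux slope and its plate-corrected score both differing from the plate sample mean at a set confidence after two filtering rounds, in either direction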;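 note: slope of fluorescence scaled to starting intensity during 10 to 20 s after thallium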
BB579 growth dn: yeast BB579 growth reduction in restrictive medium; S. cerevisiae BB579 growth, OD615, 48 h; inhibition, % at 10 µM; 0.51% of 140,000 active; AID 804;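 active = inhibition above a set limit, 3 SD over the mean compound inhibition, cut at about 44% in these data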
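test system = yeast BB579 (DeaD) | buffer or medium = restrictive CSMM-D medium | doses = single compound dose of 10 µM, 0.25% DMSO final | times = 4 h preincubation and 48 h exposure at 30 °C | technique = culture absorbance at 615 nm | benchmarks = amphotericin B 10 µg/mL, positive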
The depositor's hits bear a star; . = no result shown. Compounds with a hit are over-represented: about 5.5% of the library has one in this group of screens.

SMILES	WT yeast gro inh	RAM inhibit	Yeast lifespan up	KCC2 mod	BB579 growth dn
CCOC(=O)C(NC(=O)c1ccc(OC)cc1)(N1CCCC1=O)C(F)(F)F (configuration not stated)	11	3	3	0.27	-12
Cc1cc(Br)cc2cn[nH]c12	-9	-1	.	.	.
Cc1c(Cl)cccc1NC(=O)c1cc(-c2ccccc2O)n[nH]1	68*	4	-3	-0.45	-25
CCn1c(/C=N/c2nc3ccccc3n2C)nc2ccccc21	5	1	34*	0.23	1
NCc1ccccc1COc1ccccc1	1	2	6	0.0095	-42
COC(=O)c1cc2c(N)c(C(=O)c3ccccc3)sc2nc1C(OC)OC	.	.	.	-1.5	.
O=C(CCNC(=O)Cn1ccc2ccccc2c1=O)NCCN1CCN(c2ccccc2F)CC1	.	.	.	0.0089	.
O=C(Nc1ccccc1Cl)c1ccc(COc2ccc3c(c2)CCC3)cc1	-7	11*	6	1.5	-55
Cc1cc(F)ccc1S(=O)(=O)Nc1ccccc1C(=O)Nc1ccccc1-c1nc2ccccc2[nH]1	-16	3	-4	-0.0039	-20
C/C(CCc1ccc2c(c1)OCO2)=N\N=C1\NC(=O)CC(C(=O)Nc2ccc(Cl)cc2)S1 (configuration not stated)	73*	3	-7	0.08	-13
O=c1c2ccccc2c2c(O)nc(-c3ccccc3)n2n1Cc1ccccc1	-2	3	-4	0.46	-29
COc1cc(/C=C/C(=O)C2C(=O)C=C(C)OC2=O)cc(OC)c1O (configuration not stated)	4	1	64*	0.04	-9
O=c1/c(=C/c2cccc3ccccc23)sc2ncnn12	8	3	29*	.	-20
S=C(N/N=C/c1ccc(Cl)cc1)N1CCOCC1	11	1	-4	41*	-15
O=C(NNS(=O)(=O)c1ccc(Cl)cc1)c1cnn(-c2ccccc2)c1-n1cccc1	0	4	-13	.	-33
FC(F)(F)c1ccc(/C=N/NC(=S)NC2CCCCC2)cc1	6	5	.	0.2	.
Cc1ccc2c(c1)c1c(n2CC(O)Cn2c(C)nc3ccccc32)CCCC1 (configuration not stated)	-1	-1	14	0.8	-19
CC(=O)NCCn1c(SCc2ccccc2F)nc2ccccc2c1=O	-18	-1	-11	-0.89	9
COc1ccccc1NC(=O)Cc1noc(CSc2nnc(C)n2C)n1	-19	0	.	0.81	.
Cn1c(N)c(C(=O)CSc2nc3ccccc3c(=O)n2Cc2ccccc2)c(=O)n(C)c1=O	.	.	.	2.4	.
O=C(COC(=O)Cn1cnc2ccccc2c1=O)Nc1ccccc1Sc1ccc(Cl)cc1	19	6	-3	-0.61	-35
COc1cccc(-c2nc(-c3ccccc3)nc(N3CCN(C)CC3)c2C#N)c1	81*	1	.	-0.29	.
Clc1ccc(-c2ccc(/C=N/Nc3cc(N4CCOCC4)nc(N4CCOCC4)n3)o2)cc1	60*	3	.	0.0051	-32
O=C(CSc1nnc(COc2ccc(Cl)cc2)o1)OC1CCCCC1	16	1	0	0.058	-54
Cc1ccc(/C=N/Nc2nc(Cl)c(Cl)cc2Cl)s1	7	1	-9	7.6*	-21
SMILES	WT yeast gro inh	RAM inhibit	Yeast lifespan up	KCC2 mod	BB579 growth dn
CCOc1cccc(C(=O)Nc2ccc3oc(Cc4ccc(Cl)cc4)nc3c2)c1	59*	11*	-4	-0.059	-40
Cc1cccc(CN2CCc3c(OCC(=O)N4CCCc5ccccc54)cccc3C2=O)c1	3	-1	1	-1.8	-20
Cc1cccc(OCC(=O)Nc2nc3ccc([N+](=O)[O-])cc3s2)c1C	65*	5	-16	.	-62
Cc1ccc(CSc2nnc(-c3cccs3)n2C)cc1	-3	1	-5	.	-31
CCCCOC(=O)CSc1nnc(-c2ccc(Cl)cc2Cl)o1	60*	3	-8	.	-40
C=CCN=C1NN=C(c2ccc3c(c2)OCCO3)CS1	8	2	.	0.0082	.

Source: PubChem BioAssay
